The list is not random: actives were taken first. Their share in the collection is about 1.6%.
PAD4 FP inh: blocks human protein arginine deiminase 4 | inhibition, % at 6.36 µM | recombinant PAD4, RCA probe fluorescence polarization | Q9UM07 | actives 0.41% (n = 330,000);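 active = percent inhibition above a cutoff equal to the mean of all tested compounds plus 3 SD, cut at about 15% in these data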;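 also: 0% = PAD4 with RCA probe and DMSO and 100% = probe without PAD4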
TDP2 absorb: blocks human TDP2 phosphodiesterase activity; actives 0.34% (n = 370,000); recombinant TDP2, T5PNP hydrolysis, p-nitrophenol absorbance 415 nm; inhibition, % at 12.8 µM; O95551;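 active = inhibition above the mean of all tested compounds plus 3 SD, set per campaign, cut at about 25% in these data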;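 also: 0% = DMSO with enzyme and 100% = buffer with substrate but no TDP2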
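Incubation: 2 h at 37 °C; Test system: recombinant human TDP2; Quantity: enzyme 120 nM; Read-out basis: percent inhibition; Medium: 50 mM Tris-HCl pH 7.5 with Mg2+, KCl, DTT, BSA; Repeats: single replicate; Compound: 12.8 µM single point, 1% DMSO; Signal: epi absorbance; Reagent: 5 mM T5PNP chromogenic substrate; Benchmarks: no-enzyme high, DMSO-plus-enzyme low.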
GSTO1 counter: counter-screen for RBBP9 inhibitors: inhibitors of human GSTO1 | P78417 | recombinant GSTO1, activity-based probe fluorescence polarization | inhibition, % at 5.96 µM | actives 1.1% (n = 300,000);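 active = inhibition above the campaign mean inhibition plus 3 SD, cut at about 35% in these data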;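 also: 0% = GSTO1-1 with DMSO and 100% = wells lacking GSTO1-1 enzyme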
SUMO HTRF inh: SUMOylation inhibition; P63279; HTRF SUMOylation assay, SAE1/SAE2 + UBC9, in vitro; inhibition, % at 35 µM; actives 0.36% (n = 290,000); AID 2006; in the data active = inhibition above about 50%, passing the limit was not always enough
Apaf1 inhib: inhibitors of human Apaf-1 apoptosome. reconstituted apoptosome caspase-3 activity, DEVD-Rh110 fluorescence. inhibition, % at 20 µM. actives 0.71% (n = 330,000). AID 489030; active = inhibition of at least 40% at 20 µM;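 also: plate controls were DMSO wells for no effect and DEVD-CHO caspase inhibitor wells for full effect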
Target sequence (O14727 whole entry, looked up): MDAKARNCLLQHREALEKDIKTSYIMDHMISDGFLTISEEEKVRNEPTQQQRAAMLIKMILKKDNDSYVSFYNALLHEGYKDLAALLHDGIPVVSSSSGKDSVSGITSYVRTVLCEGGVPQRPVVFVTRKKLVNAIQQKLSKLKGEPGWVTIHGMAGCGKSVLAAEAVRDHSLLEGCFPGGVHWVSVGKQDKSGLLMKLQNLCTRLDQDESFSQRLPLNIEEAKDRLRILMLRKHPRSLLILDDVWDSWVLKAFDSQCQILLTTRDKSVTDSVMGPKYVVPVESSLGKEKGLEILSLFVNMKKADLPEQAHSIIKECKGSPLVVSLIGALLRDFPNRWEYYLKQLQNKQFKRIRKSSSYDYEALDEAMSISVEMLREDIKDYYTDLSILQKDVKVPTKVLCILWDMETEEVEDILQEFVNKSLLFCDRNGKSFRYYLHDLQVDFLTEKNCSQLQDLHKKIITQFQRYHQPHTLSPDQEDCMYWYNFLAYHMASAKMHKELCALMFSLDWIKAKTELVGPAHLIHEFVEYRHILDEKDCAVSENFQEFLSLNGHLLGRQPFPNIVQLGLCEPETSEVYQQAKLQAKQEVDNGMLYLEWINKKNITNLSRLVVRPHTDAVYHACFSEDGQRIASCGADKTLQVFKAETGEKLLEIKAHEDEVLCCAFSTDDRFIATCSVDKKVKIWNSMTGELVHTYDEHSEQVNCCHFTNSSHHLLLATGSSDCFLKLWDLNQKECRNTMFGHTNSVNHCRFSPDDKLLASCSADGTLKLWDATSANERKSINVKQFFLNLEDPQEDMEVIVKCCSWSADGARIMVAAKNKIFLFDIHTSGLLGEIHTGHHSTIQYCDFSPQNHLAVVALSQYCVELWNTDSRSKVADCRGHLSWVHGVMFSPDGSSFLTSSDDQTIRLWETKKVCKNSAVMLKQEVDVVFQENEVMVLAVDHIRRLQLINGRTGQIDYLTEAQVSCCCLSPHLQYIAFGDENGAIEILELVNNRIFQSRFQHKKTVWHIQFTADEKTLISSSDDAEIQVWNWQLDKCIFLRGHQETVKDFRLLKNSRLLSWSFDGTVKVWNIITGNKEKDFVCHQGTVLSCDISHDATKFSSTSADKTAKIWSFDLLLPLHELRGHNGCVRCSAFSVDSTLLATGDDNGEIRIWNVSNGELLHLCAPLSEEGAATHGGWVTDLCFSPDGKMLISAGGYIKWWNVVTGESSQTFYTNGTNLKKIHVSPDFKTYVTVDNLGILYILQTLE
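Material: biochemical Apaf-1 apoptosome reconstitution. Medium: Hepes buffer, pH 7.5. Also added: cytochrome c activation, bis-DEVD rhodamine 110 substrate. Timing: 30 min compound preincubation, 50 min activation, room temperature. Measured by: rhodamine 110 fluorescence at Ex 480/Em 540 nm.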
JMJD2C inh: human JMJD2C demethylase inhibition | GST-JMJD2C(1-420) H3K9me3 demethylation, DELFIA europium | inhibition, % at 2.35 µM | Q9H3R0 | actives 0.069% (n = 330,000);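 active = more than half of a compound's replicate wells show inhibition beyond 50%, single wells judged on their own value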;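 also: signal counts dimethyl H3K9 product captured on neutravidin plate; 0% = median of DMSO wells and 100% = 0.3 times that DMSO median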
Apaf-1 inh conf2: confirmation of Apaf-1 inhibitors | actives 25% (n = 1,800) | inhibition, % at 20 µM | shares compounds with Apaf1 inhib | reconstituted apoptosome, caspase-3 DEVD-Rh110 fluorescence;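 active = mean inhibition of at least 40% at 20 µM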;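 also: plate controls were DMSO wells for no effect and DEVD-CHO caspase inhibitor control wells for full effect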
Rh110 interf inh: counter-screen for Apaf-1 inhibitors: fluorescence interference; shares compounds with Apaf1 inhib; activation (fluorescence interference), % at 20 µM; 1,800 tested, under 10 active; Rh110 fluorescence interference, quenched caspase reaction;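 active = signal rise of 40% or more at 20 µM, treated as a fluorescence artifact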
The depositor's hits bear a star.

For COC(=O)C1CN(CCO)CCS(=O)(=O)N1Cc1cn(Cc2cccc(Cl)c2)nn1 (stereo not drawn) the results were TDP2 absorb -2.
For COc1ccc2nc(C)cc(N/N=C/c3ccc(F)cc3)c2c1 the results were PAD4 FP inh 0, TDP2 absorb -4, GSTO1 counter 11, SUMO HTRF inh -14, Apaf1 inhib 50*, JMJD2C inh -6, Apaf-1 inh conf2 12 and Rh110 interf inh 5.
For Cc1cc(C)cc(OC(C)CCN2CCC(C(O)(c3ccccc3)c3ccccc3)CC2)c1 (stereo not drawn) the results were TDP2 absorb 6.
COc1ccc(CCN=Cc2c(C)[nH]n(-c3ccc([N+](=O)[O-])cc3)c2=O)cc1OC was read as PAD4 FP inh 2, TDP2 absorb 2, GSTO1 counter 3, SUMO HTRF inh 18, Apaf1 inhib -3 and JMJD2C inh 2.
Screening CC(C)=CCC/C(C)=C/CNC(=O)C[C@H]1C[C@H](C(=O)N2CCOCC2)[C@@]2(C)c3[nH]c4ccc(Cl)cc4c3CCN2C1=O returned PAD4 FP inh 0, TDP2 absorb 5, Apaf1 inhib 42*, Apaf-1 inh conf2 27 and Rh110 interf inh 10.
`COC(=O)c1cc(C(=O)OC)n(Cc2ccc(F)cc2)c1C` gave PAD4 FP inh 2, TDP2 absorb -1, GSTO1 counter 3, SUMO HTRF inh 10, Apaf1 inhib 14 and JMJD2C inh -10.
CCS(=O)(=O)NCCc1csc(-c2ccccc2)n1 was read as PAD4 FP inh -5, TDP2 absorb -2, GSTO1 counter 3, SUMO HTRF inh 32, Apaf1 inhib 1 and JMJD2C inh -3.
`Cc1c(/C=N/NC(=O)COc2ccccc2[N+](=O)[O-])c2ccccc2n1C` gave PAD4 FP inh 1, TDP2 absorb -11, GSTO1 counter 6, SUMO HTRF inh 16, Apaf1 inhib 3 and JMJD2C inh 8.
For CCn1c(SCc2c(F)cccc2F)nc2sc3c(c2c1=O)CCCC3 the results were TDP2 absorb 3.
`O=C(c1ccc(-c2cccc(C(F)(F)F)c2)o1)N1CCCC(C(F)(F)F)C1` (stereo not drawn) gave PAD4 FP inh 0, TDP2 absorb -6, GSTO1 counter 4, Apaf1 inhib 43*, JMJD2C inh 5, Apaf-1 inh conf2 39 and Rh110 interf inh 16.
CCOC(=O)c1cc(C(=O)c2cccs2)n2ccc(C(C)=O)cc12 was read as PAD4 FP inh 5, TDP2 absorb 4, GSTO1 counter 14, SUMO HTRF inh -6, Apaf1 inhib 42*, JMJD2C inh 2, Apaf-1 inh conf2 10 and Rh110 interf inh 4.
`CC(=O)Nc1nc2ncccn2c1-c1ccc(F)c(F)c1` gave TDP2 absorb 0.
For COCCNC(=O)CN1C(=O)NC2(CCOc3ccccc32)C1=O (stereo not drawn) the results were PAD4 FP inh 0, TDP2 absorb 12, GSTO1 counter 2, SUMO HTRF inh 15, Apaf1 inhib 46*, JMJD2C inh 7, Apaf-1 inh conf2 25 and Rh110 interf inh 1.
C[C@H](CO)N1C[C@H](C)[C@@H](CN(C)Cc2ccc(Cl)c(Cl)c2)Oc2c(NC(=O)Cc3ccccc3)cccc2C1=O was read as PAD4 FP inh -9, TDP2 absorb 1, Apaf1 inhib 44*, JMJD2C inh -6, Apaf-1 inh conf2 24 and Rh110 interf inh 2.
For CCCNc1c(F)c(F)c2c(C)c3ccccc3nc2c1F the results were PAD4 FP inh -7, TDP2 absorb 6, GSTO1 counter 20, SUMO HTRF inh 13, Apaf1 inhib 51*, JMJD2C inh -15, Apaf-1 inh conf2 33 and Rh110 interf inh 4.
C=CCN1[C@H](Cc2ccccc2)COc2cccc(N3CCCC3)c2S1(=O)=O was read as TDP2 absorb -4.
For COCCCOc1cc(NCc2ccccc2)c2ncn(C(C)C)c2c1 the results were PAD4 FP inh -8, TDP2 absorb 13, Apaf1 inhib 41*, JMJD2C inh 3, Apaf-1 inh conf2 27 and Rh110 interf inh 7.
`C/C(=N\NC(=O)CNc1cccc2ccccc12)c1ccccc1` gave PAD4 FP inh 0, TDP2 absorb -3, GSTO1 counter 10, SUMO HTRF inh 80*, Apaf1 inhib 83*, JMJD2C inh -5, Apaf-1 inh conf2 15 and Rh110 interf inh 8.
CCC(C)N1CC(C(=O)O)CC1=O (stereo not drawn) was read as PAD4 FP inh -4, TDP2 absorb 3, GSTO1 counter 6, SUMO HTRF inh 24, Apaf1 inhib -33 and JMJD2C inh 1.
C[C@@H]1CN([C@H](C)CO)C(=O)c2cc(NC(=O)Cc3ccccc3)ccc2O[C@H]1CN(C)Cc1ccc(Oc2ccccc2)cc1 was read as PAD4 FP inh 1, TDP2 absorb -2, Apaf1 inhib 38 and JMJD2C inh 37.
CCOC(=O)[C@]12CCCCC/C=C\1N(CCc1ccc(Cl)cc1)C(=O)[C@H]2CC(=O)N1CCOCC1 was read as TDP2 absorb 7.
Screening O=C(c1ccoc1)N1CCN(c2cc(-c3ccco3)nc3cc(-c4ccco4)nn23)CC1 returned TDP2 absorb -5.
Cc1[nH]n(-c2ccc([N+](=O)[O-])cc2)c(=O)c1/C=N/N1CCOCC1 was read as PAD4 FP inh -6, TDP2 absorb -4, GSTO1 counter 7, SUMO HTRF inh -8, Apaf1 inhib 44*, JMJD2C inh -2, Apaf-1 inh conf2 0 and Rh110 interf inh -2.
For Cc1nc2ccccc2n1CCC(=O)O the results were PAD4 FP inh -3, TDP2 absorb -2, GSTO1 counter 4, SUMO HTRF inh 9, Apaf1 inhib 5 and JMJD2C inh -2.
Screening CCCC/C=C1/[C@@H](c2ccc(Cl)cc2)N(Cc2ccc3c(c2)OCO3)C2=N[C@@H](c3ccccc3)CC(=O)N21 returned TDP2 absorb 1.
`COc1ccc(CN(CC#Cc2ccc(C)cc2)C(N)=NC(=O)CCc2ccccc2)c(OC)c1` gave TDP2 absorb 1.

Screens: PubChem, several laboratories
